Results published in article PMC6150782 (Journal of molecular neuroscience : MN, 2018).
In brackets after ≈: the same amount, converted by molar mass.

Legend:
hippocampal cultures [1] = format: cell-based, rat; conditions: for cell death response at 30 min or 60 min of incubation / time points with significant cell death differences from control: 30 μM cannabidiol, 100 μM KLS-13019, day 18–19 cultures
hERG channel = hERG channel (Homo sapiens, UniProt Q12809); assay: hERG channel binding assay; conditions: 10 μM; [3H]-dofetilide; HEK-293
Summary of the method: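 Binding to human recombinant hERG expressed in HEK-293 cells, using 3 nM [3H]-dofetilide. Test compound at 10 μM, 60 min at room temperature. Non-specific binding defined with 25 μM terfenadine. Reported as % inhibition of control specific binding. Run by a contract lab.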

[2] = tested on: dissociated rat hippocampal cultures; format: cell-based
Summary of the method: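 E18 rat hippocampal cultures at days 12–14 received test compound (5 concentrations, n=5, two plates) 5 min before 30 mM ethanol plus 300 μM ammonium acetate, then 5 h at 37 °C. Medium removed and 50 μM propidium iodide applied for 15 min in the dark at room temperature. Read at Ex536/Em590 minus cell-free blank wells. IC50 from 4-parameter logistic fit.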

hippocampal cultures [3] = assay: Effect of CB2 antagonist AM 630 on neuroprotection from ethanol, CFDA assay; format: cell-based, rat; conditions: AM 630 0.1 to 100 nM; 30 mM ethanol; 10 μM CBD or 100 nM KLS-13019
[4] = Metabolic stability in mouse liver microsomes; format: in vitro ADME
Summary of the method: (§1)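 Test compound at 1 μM incubated with human or mouse liver microsomes for up to 60 min. Samples analysed by LTQ-Orbitrap XL mass spectrometry. Single determination per time point. Testosterone at 1 μM served as the metabolically labile control. Run by a contract lab.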

[5] = tested on: dissociated rat hippocampal cultures; format: cell-based; remark: listed apart in the source
Summary of the method: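 Papain-dissociated E18 rat hippocampal cells at 10,000/well in serum-free Neurobasal/B27/GlutaMAX, used at days 12–14 after a medium change. Test compound (DMSO stock diluted in DPBS, ≤0.1% DMSO; 5 concentrations, n=5, two plates) added 5 min before 30 mM ethanol plus 300 μM ammonium acetate, then 5 h at 37 °C. CFDA 15 min at 37 °C, 30 min efflux wash, Triton lysis, Ex490/Em517. EC50 from 4-parameter logistic fit.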

[6] = Mouse plasma pharmacokinetics; format: in vivo, CD1 mice
[7] = Aqueous solubility, shaken flask method; format: physicochemical
Summary of the method: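 Shake-flask method at pH 1.2, 7.4 and 9.2. Dissolved concentration measured by HPLC against a standard curve.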

[8] = Metabolic stability in human liver microsomes; format: in vitro ADME
Summary of the method: as §1

[9] = Plasma protein binding, equilibrium dialysis, mouse plasma; format: in vitro ADME; conditions: 1 μM, 5 hours at 37 °C
PPARγ = molecular target: T1, PPARγ (Homo sapiens, UniProt P37231); assay: PPARγ agonist binding; conditions: 10 μM; data not shown
T1 sequence (P37231 1-505): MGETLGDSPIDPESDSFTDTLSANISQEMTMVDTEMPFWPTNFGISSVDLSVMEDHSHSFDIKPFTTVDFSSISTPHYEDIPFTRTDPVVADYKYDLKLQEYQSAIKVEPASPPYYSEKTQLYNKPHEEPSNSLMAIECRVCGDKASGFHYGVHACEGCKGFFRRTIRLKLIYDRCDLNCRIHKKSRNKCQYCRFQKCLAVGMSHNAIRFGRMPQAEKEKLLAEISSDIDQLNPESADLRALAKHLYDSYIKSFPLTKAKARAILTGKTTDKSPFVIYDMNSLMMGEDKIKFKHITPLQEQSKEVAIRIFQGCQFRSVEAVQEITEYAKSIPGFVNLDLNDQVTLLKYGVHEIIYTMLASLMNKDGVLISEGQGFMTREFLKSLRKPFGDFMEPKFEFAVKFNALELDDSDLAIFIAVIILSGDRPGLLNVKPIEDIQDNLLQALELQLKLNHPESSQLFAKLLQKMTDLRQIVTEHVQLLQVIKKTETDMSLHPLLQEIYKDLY

Log P = format: physicochemical
[10] = Anticonvulsant activity in animal models; conditions: in vivo
[11] = Plasma protein binding, equilibrium dialysis, human plasma; format: in vitro ADME; conditions: 1 μM, 5 hours at 37 °C
hippocampal cultures [12] = format: cell-based, rat
TRPV1 = TRPV1 (Homo sapiens, UniProt Q8NER1); assay: TRPV1 receptor binding screen; conditions: 10 μM; data not shown
CB2 = CB2 (Homo sapiens, UniProt P34972); assay: CB2 binding; conditions: 10 μM; 0.8 nM radioligand; human recombinant CHO cells
5HT1a = molecular target: T2, 5HT1a (Homo sapiens, UniProt P08908); assay: 5HT1a agonist binding; conditions: 10 μM; data not shown
T2 sequence (P08908 1-422): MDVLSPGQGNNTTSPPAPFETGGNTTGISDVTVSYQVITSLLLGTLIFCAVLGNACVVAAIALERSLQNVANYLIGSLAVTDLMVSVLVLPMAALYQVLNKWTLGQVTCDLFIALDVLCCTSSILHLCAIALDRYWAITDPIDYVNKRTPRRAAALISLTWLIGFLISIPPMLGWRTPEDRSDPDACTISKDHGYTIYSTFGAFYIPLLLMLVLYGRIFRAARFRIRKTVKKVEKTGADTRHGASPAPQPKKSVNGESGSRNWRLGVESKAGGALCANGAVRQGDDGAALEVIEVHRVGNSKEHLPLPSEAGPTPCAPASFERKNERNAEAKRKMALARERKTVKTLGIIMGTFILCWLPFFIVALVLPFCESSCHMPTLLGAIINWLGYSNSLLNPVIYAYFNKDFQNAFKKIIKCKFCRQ

[13] = combined ethanol + ammonium acetate
[14] = male, CD1, mouse, plasma, po, 10 mg/kg
[15] = compound alone in Captisol, 5 hours, day 14 cultures
[16] = CD1 mice, plasma, 10 mg/kg p.o.

Sequence of TRPV1 (Q8NER1 whole entry, species assumed): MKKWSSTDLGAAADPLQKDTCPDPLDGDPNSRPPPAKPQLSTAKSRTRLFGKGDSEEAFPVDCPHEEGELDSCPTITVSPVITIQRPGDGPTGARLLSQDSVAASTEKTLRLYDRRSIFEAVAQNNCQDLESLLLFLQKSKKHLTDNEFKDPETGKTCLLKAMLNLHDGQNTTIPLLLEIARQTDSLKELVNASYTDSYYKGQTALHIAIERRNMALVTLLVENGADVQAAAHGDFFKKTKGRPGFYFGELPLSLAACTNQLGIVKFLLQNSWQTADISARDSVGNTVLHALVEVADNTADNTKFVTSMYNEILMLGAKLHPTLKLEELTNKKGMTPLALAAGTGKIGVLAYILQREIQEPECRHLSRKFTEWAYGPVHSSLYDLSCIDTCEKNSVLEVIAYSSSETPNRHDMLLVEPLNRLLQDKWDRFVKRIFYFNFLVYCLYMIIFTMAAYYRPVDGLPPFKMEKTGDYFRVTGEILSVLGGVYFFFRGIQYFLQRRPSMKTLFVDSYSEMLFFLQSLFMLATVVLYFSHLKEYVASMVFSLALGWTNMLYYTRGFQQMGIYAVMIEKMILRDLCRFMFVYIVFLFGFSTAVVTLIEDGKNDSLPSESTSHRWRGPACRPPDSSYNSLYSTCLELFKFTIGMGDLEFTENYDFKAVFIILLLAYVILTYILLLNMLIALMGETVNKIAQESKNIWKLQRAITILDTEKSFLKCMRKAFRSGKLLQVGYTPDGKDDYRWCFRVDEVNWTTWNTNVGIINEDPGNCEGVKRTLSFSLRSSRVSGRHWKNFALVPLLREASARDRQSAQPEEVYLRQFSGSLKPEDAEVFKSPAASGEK
Sequence of hERG channel (Q12809 whole entry): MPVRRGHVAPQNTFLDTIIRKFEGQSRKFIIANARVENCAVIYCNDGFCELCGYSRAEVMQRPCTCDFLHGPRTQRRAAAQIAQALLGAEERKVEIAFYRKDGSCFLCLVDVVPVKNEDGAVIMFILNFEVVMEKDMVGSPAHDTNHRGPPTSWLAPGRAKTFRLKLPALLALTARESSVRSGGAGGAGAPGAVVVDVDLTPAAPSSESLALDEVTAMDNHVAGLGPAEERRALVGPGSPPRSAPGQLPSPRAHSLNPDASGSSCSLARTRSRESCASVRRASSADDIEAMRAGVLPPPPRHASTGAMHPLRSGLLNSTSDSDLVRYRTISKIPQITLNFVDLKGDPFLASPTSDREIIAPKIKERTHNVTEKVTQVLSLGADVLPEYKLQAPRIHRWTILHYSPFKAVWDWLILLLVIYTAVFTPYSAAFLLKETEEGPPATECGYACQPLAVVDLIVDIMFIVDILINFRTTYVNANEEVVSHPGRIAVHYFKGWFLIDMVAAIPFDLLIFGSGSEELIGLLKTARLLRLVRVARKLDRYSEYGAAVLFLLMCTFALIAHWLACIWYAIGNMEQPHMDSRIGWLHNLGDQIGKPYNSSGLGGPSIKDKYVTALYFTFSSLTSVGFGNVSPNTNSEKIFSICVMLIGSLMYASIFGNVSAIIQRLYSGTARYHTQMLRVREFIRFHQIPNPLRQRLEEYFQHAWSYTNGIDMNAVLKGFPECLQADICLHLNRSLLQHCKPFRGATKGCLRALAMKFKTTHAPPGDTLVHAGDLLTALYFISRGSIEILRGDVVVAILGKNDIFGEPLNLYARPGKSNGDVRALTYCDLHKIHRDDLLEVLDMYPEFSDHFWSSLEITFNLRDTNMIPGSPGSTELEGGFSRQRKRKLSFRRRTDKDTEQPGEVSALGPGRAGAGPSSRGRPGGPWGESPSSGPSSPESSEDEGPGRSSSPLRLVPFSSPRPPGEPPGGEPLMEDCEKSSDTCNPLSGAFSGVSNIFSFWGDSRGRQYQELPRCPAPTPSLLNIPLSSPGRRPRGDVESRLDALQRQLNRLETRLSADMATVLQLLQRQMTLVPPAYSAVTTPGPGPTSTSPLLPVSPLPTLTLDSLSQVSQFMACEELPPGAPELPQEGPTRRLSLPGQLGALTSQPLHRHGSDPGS
Sequence of CB2 (P34972 whole entry): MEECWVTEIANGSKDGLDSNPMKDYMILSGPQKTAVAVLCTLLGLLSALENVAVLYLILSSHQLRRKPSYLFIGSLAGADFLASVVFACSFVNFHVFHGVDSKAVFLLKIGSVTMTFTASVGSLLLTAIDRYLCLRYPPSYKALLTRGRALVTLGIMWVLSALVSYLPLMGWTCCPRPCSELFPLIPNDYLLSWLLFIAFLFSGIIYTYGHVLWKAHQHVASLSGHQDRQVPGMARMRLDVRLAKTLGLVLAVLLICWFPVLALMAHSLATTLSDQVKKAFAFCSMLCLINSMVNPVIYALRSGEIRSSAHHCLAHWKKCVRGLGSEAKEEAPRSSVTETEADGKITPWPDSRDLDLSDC

Q: Which “concentration with significant increase in propidium iodide fluorescence” value (hippocampal cultures [1]; 5 hours, day 14 cultures) does the source give for O=C1CSC(c2ccccc2Cl)c2cc(Cl)ccc2N1 (stereo not shown) [CGP-37157, 7-Chloro-5-(2-chlorophenyl)-1,5-dihydro-4,1-benzothiazepin-2(3H)-one, reference compound] here?
A: 100 µM

Q: With C=C(C)[C@@H]1CCC(C)=C[C@H]1c1c(O)cc(CCCCC)cc1O [Cannabidiol, reference compound] as the compound, how does the “hERG Potassium channel % Inhibition of specific binding” value (hERG channel) read?
A: 73%

Q: What about the “efficacy of neuroprotection back to control levels (PI)” value [2, 13] of the same compound?
A: full efficacy

Q: And the “effect of CB2 antagonist AM 630 on compound-mediated neuroprotection” value (hippocampal cultures [3])?
A: significantly attenuated

Q: What about the half-life at 1 μM ([4]; mouse, liver microsomes) of the same compound?
A: < 5 min

Q: And the “cell death response at 30 min or 60 min of incubation” value (hippocampal cultures [1])?
A: no significant changes from controls

Q: And the “time points with significant cell death differences from control” value (hippocampal cultures [1])?
A: ≥ 3 h

Q: And the “efficacy of neuroprotection back to control levels (CFDA)” value [5, 13]?
A: full efficacy

Q: What about the “concentration required for full efficacy against oxidative stress toxicity” value ([5]; hippocampal cultures) of the same compound?
A: 10 µM

Q: And the “CL IV 2 mg/kg” value ([6]; CD1 mice, IV 2 mg/kg)?
A: 7.2 L/h/kg

Q: And the “T 1/2 p.o.” value ([6]; CD1 mice, plasma, 10 mg/kg p.o., 10 mg/kg)?
A: 3.45 h

Q: What about the Vd ([6]; male, CD1, mouse, plasma, iv, 2 mg/kg) of the same compound?
A: 7.5 L/kg

Q: What about the bioavailability ([6]; male, CD1, mouse, plasma, oral, 10 mg/kg) of the same compound?
A: 8%

Q: What about the AUC [6, 14] of the same compound?
A: 268 ng·h/mL

Q: What about the Cmax [6, 14] of the same compound?
A: 51 ng/mL

Q: And the solubility ([7]; aqueous medium)?
A: 17 µM (≈ 5.35 µg/mL)

Q: And the half-life at 1 μM ([8]; human, liver microsomes)?
A: 3.75 min

Q: With C=C(C)[C@@H]1CCC(C)=C[C@H]1c1c(O)cc(CC2CN(C(C)=O)C2)cc1O [KLS-13019] as the compound, how does the “Plasma protein binding Mouse % bound” value [9] read?
A: 99.2%

Q: What about the “receptor binding PPARγ (agonist)” value (PPARγ) of the same compound?
A: no detectable interactions

Q: What about the “hERG Potassium channel % Inhibition of specific binding” value (hERG channel) of the same compound?
A: 12%

Q: What about the “efficacy of neuroprotection back to control levels (PI)” value [2, 13] of the same compound?
A: full efficacy

Q: What about the “fold increase in neuroprotective potency vs CBD (relative IC50s, PI)” value [2, 13] of the same compound?
A: 15 fold

Q: And the IC50 ([2]; read-out: IC50 for PI (neuroprotection), 30 mM Ethanol + 300 μM Ammonium Acetate, 5 hours, days 12–14)?
A: 203 nM

Q: And the “Log P” value (Log P)?
A: 3.42

Q: What about the “anticonvulsant activity in animal models” value [10] of the same compound?
A: lack of anticonvulsant activity

Q: And the “effect of CB2 antagonist AM 630 on compound-mediated neuroprotection” value (hippocampal cultures [3])?
A: had no effect

Q: What about the “Plasma protein binding Human % bound” value [11] of the same compound?
A: 99.2%

Q: What about the “Microsomal stability Mouse T 1/2” value ([4]; mouse liver microsomes, 1 μM) of the same compound?
A: 5.67 min

Q: What about the “TC50, neuronal viability assay” value (hippocampal cultures [12]; [15]) of the same compound?
A: 81 µM

Q: And the “maximal toxicity, % of control values” (hippocampal cultures [12]; day 14 cultures, 5 hours)?
A: 73 ± 3 % of control

Q: And the “maximal achieved toxicity, % of control, neuronal viability assay” value (hippocampal cultures [12]; day 19 cultures, time course at 30 μM cannabidiol, 100 μM KLS-13019)?
A: 62 ± 3 % of control

Q: And the “fold increase in TC50 relative to CBD” value (hippocampal cultures [12]; viability and cell death assays)?
A: 5 fold

Q: And the “cell death response at 30 min or 60 min of incubation” value (hippocampal cultures [1])?
A: no significant changes from controls

Q: What about the “time points with significant cell death differences from control” value (hippocampal cultures [1]) of the same compound?
A: ≥ 3 h

Q: What about the “TC50, cell death assay” value (hippocampal cultures [1]; [15]) of the same compound?
A: ~100 µM

Q: And the “receptor binding TRPV1 (agonist)” value (TRPV1)?
A: no detectable interactions

Q: And the “receptor binding TRPV1 (antagonist)” value (TRPV1)?
A: no detectable interactions

Q: What about the “efficacy of neuroprotection back to control levels (CFDA)” value [5, 13] of the same compound?
A: full efficacy

Q: What about the “fold increase in neuroprotective potency vs CBD (relative EC50s, CFDA)” value [5, 13] of the same compound?
A: 31 fold

Q: And the EC50 ([5]; read-out: EC50 for CFDA (neuroprotection), 30 mM Ethanol + 300 μM Ammonium Acetate, 5 hours, days 12–14)?
A: 127 ± 27 nM

Q: What about the “CL IV 2 mg/kg” value ([6]; CD1 mice, IV 2 mg/kg) of the same compound?
A: 4.6 L/h/kg

Q: And the “Vss IV 2 mg/kg” value ([6]; CD1 mice, IV 2 mg/kg)?
A: 3.2 L/kg

Q: What about the AUC p.o. [6, 16] of the same compound?
A: 617 ng·h/mL

Q: What about the “Cmax at 10 mg/kg p.o.” value [6, 16] of the same compound?
A: 1080 ng/mL

Q: And the Tmax p.o. [6, 16]?
A: 15 min

Q: And the “F% (oral bioavailability)” value ([6]; CD1 mice, oral 10 mg/kg, IV 2 mg/kg)?
A: 67%

Q: And the “fold increase in F% in comparison to CBD” value ([6]; mice)?
A: > 8 fold

Q: What about the “fold increase in AUC compared to CBD” value ([6]; mice, 10 mg/kg p.o.) of the same compound?
A: 2.3 fold

Q: And the “clearance (CL), i.v. arm” value ([6]; mice, i.v. 2 mg/kg)?
A: 4.6 mL/min/kg

Q: What about the “increase in T 1/2 in comparison to CBD” value ([6]; mice, p.o.) of the same compound?
A: more than 50%

Q: And the Aqueous solubility [7]?
A: 87 µM

Q: And the “fold increase in aqueous solubility in comparison to CBD” value [7]?
A: > five

Q: What about the “Microsomal stability Human T 1/2” value ([8]; human liver microsomes, 1 μM) of the same compound?
A: 5.69 min

Q: What about the “displacement of 3H-WIN-55212-2 radioactivity at CB2” value (CB2) of the same compound?
A: 55%

Q: What about the “receptor binding to 5HT-1a agonist site” value (5HT1a) of the same compound?
A: no detectable interactions
